In ChEMBL document CHEMBL5360543, “Designed multiple ligands for the treatment of type 2 diabetes mellitus and its complications: Discovery of (5-arylidene-4-oxo-2-thioxothiazolidin-3-yl)alkanoic acids active as novel dual-targeted PTP1B/AKR1B1 inhibitors” (Eur J Med Chem, 2023):
The source made the active and inactive calls. The rule behind the calls is not given here.

Key:
[1] = target: T1, Aldo-keto reductase family 1 member B1 (Homo sapiens, UniProt P15121); test: Inhibition of human recombinant AKR1B1 expressed in Escherichia coli BL21(DE3)pLysS using L-idose as substrate by NADPH oxidation based absorbance analysis
[2] = target: T2, Tyrosine-protein phosphatase non-receptor type 1 (Homo sapiens) (UniProt P18031); test: Inhibition of N-terminal polyHis-tagged human PTP1B1 (1 to 303 residues) expressed in Escherichia coli BL21(DE3)pLysS assessed as enzyme residual activity using pNPP as substrate at 5 uM by spectrophotometric analysis
T2 sequence (whole entry): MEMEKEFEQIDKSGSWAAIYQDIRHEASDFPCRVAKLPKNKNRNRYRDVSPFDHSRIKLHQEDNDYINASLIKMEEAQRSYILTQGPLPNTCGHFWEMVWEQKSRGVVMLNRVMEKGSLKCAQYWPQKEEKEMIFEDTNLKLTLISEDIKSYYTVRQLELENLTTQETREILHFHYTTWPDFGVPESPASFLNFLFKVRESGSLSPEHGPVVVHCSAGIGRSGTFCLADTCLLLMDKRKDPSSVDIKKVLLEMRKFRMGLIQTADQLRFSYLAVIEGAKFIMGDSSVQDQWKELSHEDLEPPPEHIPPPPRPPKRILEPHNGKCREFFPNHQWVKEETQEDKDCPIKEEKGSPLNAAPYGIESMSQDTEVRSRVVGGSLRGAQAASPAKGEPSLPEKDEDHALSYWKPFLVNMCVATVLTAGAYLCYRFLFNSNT
Summary of the method: (§1)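 His-tagged human PTP1B (1–303) from E. coli BL21(DE3)pLysS, assayed in 0.075 M β,β-dimethylglutarate pH 7.0 with 1 mM EDTA, 0.1 mM DTT and pNPP. Reaction stopped with 0.1 M KOH; p-nitrophenol read at 400 nm. IC50 from 15–16 inhibitor concentrations in triplicate, normalized to control, fitted by nonlinear regression. Single-point residual activity at 5 µM.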

[3] = target: T3, Tyrosine-protein phosphatase non-receptor type 1 (Homo sapiens, UniProt P18031); test: Inhibition of N-terminal polyHis-tagged human PTP1B1 (1 to 303 residues) expressed in Escherichia coli BL21(DE3)pLysS using pNPP as substrate by spectrophotometric analysis; summary of the method: as §1
T3 sequence (P18031 whole entry): T2 sequence (whole entry)

[4] = target: T4, Tyrosine-protein phosphatase non-receptor type 2 (Homo sapiens, UniProt P17706); test: Inhibition of N-terminal polyHis-tagged human recombinant TC-PTPb (1 to 415 residues) expressed in Escherichia coli BL21(DE3)pLysS
T4 sequence (P17706 whole entry): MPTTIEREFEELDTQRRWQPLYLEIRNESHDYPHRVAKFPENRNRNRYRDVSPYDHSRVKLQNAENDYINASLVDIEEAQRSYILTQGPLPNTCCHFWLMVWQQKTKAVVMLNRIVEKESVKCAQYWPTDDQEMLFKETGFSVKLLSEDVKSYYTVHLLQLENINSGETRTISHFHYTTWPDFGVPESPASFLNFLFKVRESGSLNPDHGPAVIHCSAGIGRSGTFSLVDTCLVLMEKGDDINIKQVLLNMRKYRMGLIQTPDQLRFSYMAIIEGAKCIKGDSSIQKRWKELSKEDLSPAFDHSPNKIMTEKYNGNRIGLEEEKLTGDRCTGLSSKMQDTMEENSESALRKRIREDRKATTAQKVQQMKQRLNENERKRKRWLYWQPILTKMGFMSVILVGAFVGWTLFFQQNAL

Homo sapiens = organism: Homo sapiens; test: Selectivity index, ratio of IC50 for inhibition of N-terminal polyHis-tagged human recombinant TC-PTPb (1 to 415 residues) expressed in Escherichia coli BL21(DE3)pLysS to IC50 for inhibition of N-terminal polyHis-tagged human PTP1B1 (1 to 303 residues) expressed in Escherichia coli BL21(DE3)pLysS
[5] = target: T2, Tyrosine-protein phosphatase non-receptor type 1 (Homo sapiens); test: Reversible inhibition of N-terminal polyHis-tagged human PTP1B1 (1 to 303 residues) expressed in Escherichia coli BL21(DE3)pLysS using pNPP as substrate pretreated with enzyme for 60 mins followed by 400-fold dilution with buffer containing substrate and measured after 15 mins by spectrophotometric analysis; conditions: time 75.0 min
Summary of the method: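 PTP1B incubated 60 min at 37 °C with saturating inhibitor, then diluted 400-fold into assay buffer containing 2.5 mM pNPP. Stopped after 15 min with 0.2 M KOH; absorbance read at 400 nm. Normalized to enzyme diluted with DMSO; mean ± SEM (n = 3).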

[6] = target: T1, Aldo-keto reductase family 1 member B1; test: Reversible inhibition of human recombinant AKR1B1 expressed in Escherichia coli BL21(DE3)pLysS assessed as recovery of enzyme activity using L-idose as substrate measured after extensive dialysis by NADPH oxidation based absorbance analysis; design: scale not given: the % may be the effect or the level left
[7] = target: T3, Tyrosine-protein phosphatase non-receptor type 1; test: Mixed non-competitive inhibition of N-terminal polyHis-tagged human PTP1B1 (1 to 303 residues) expressed in Escherichia coli BL21(DE3)pLysS assessed as apparent dissociation constant for EI complex using pNPP as substrate by Lineweaver-Burk plot analysis
Summary of the method: (§2)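 PTP1B initial pNPP hydrolysis rates measured at seven pNPP concentrations (0.5–25 mM) and at least three inhibitor concentrations, in triplicate. Data fitted to Michaelis–Menten; KM and Vmax dependence on inhibitor analysed by Lineweaver–Burk plots.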

[8] = target: T3, Tyrosine-protein phosphatase non-receptor type 1; test: Mixed non-competitive inhibition of N-terminal polyHis-tagged human PTP1B1 (1 to 303 residues) expressed in Escherichia coli BL21(DE3)pLysS assessed as apparent dissociation constant for ESI complex using pNPP as substrate by Lineweaver-Burk plot analysis; summary of the method: as §2
[9] = target: T1, Aldo-keto reductase family 1 member B1; test: Mixed non-competitive inhibition of human recombinant AKR1B1 expressed in Escherichia coli BL21(DE3)pLysS assessed as apparent dissociation constant for EI complex using L-idose as substrate by secondary plot analysis
Summary of the method: (§3)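 AKR1B1 rates measured at varied L-idose concentrations with and without several inhibitor concentrations, then Lineweaver–Burk analysis. […] Tight binders fitted with the Morrison equation, KM for L-idose taken as 3.8 mM. At least three independent experiments.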

[10] = target: T1, Aldo-keto reductase family 1 member B1; test: Mixed non-competitive inhibition of human recombinant AKR1B1 expressed in Escherichia coli BL21(DE3)pLysS assessed as apparent dissociation constant for ESI complex using L-idose as substrate by secondary plot analysis; summary of the method: as §3
[11] = target: T1, Aldo-keto reductase family 1 member B1; test: Ratio of Ki for human recombinant AKR1B1 expressed in Escherichia coli BL21(DE3)pLysS assessed as apparent dissociation constant for EI complex to Ki for human recombinant AKR1B1 expressed in Escherichia coli BL21(DE3)pLysS assessed as apparent dissociation constant for ESI complex; summary of the method: as §3
C2C12 [12] = test: Cytotoxicity against mouse C2C12 cells assessed as reduction in cell viability at 20 uM incubated for 24 hrs by MTT assay; format: toxicity, cell-based; conditions: c2c12, 24 h
Summary of the method: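 C2C12 myoblasts were differentiated for 96 h in DMEM with 2% horse serum, then held 24 h in complete medium with 20 µM compound, DMSO vehicle as control. MTT 0.5 mg/mL was added, cells lysed in DMSO, absorbance read, and values normalized to vehicle. Quadruplicate, mean ± SD (n = 4).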

[13] = target: T5, Tyrosine-protein phosphatase non-receptor type 1 (Mus musculus) (UniProt P35821); test: Inhibition of PTP1B in mouse C2C12 cells assessed as increase in Akt phosphorylation by measuring increase in ratio of pAkt to Akt at 20 uM treated for 15 mins by western blot analysis; format: cell-based
T5 sequence (whole entry): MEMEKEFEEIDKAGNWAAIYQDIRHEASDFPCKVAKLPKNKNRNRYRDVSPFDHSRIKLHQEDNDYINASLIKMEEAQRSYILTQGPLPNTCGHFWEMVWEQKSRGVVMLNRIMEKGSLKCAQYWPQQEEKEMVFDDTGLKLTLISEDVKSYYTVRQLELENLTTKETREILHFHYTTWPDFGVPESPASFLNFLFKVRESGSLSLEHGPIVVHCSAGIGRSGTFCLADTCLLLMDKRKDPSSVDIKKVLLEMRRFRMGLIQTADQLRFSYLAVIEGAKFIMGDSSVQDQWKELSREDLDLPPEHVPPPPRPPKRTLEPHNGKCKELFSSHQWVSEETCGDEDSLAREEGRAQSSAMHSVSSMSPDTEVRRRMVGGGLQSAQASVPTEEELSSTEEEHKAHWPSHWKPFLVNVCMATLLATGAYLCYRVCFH
Summary of the method: (§4)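 C2C12 cells starved 24 h, then given 10 nM insulin, 20 µM compound, or both, for 15 min. Washed in cold PBS, lysed in 1X Laemmli buffer, run on SDS-PAGE, blotted to PVDF. Probed with antibodies to phospho-Akt and total Akt, with actin as loading control. Bands quantified; triplicate, mean ± SD (n = 3).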

[14] = target: T5, Tyrosine-protein phosphatase non-receptor type 1 (Mus musculus); test: Inhibition of PTP1B in mouse C2C12 cells assessed as potentiation of insulin-induced Akt phosphorylation by measuring increase in ratio of pAkt to Akt at 20 uM treated for 15 mins in presence of insulin by western blot analysis; format: cell-based; summary of the method: as §4
C2C12 [15] = test: Insulin-mimetic activity in mouse C2C12 cells assessed as stimulation of 2-NBDG uptake at 20 uM pretreated with compound for 15 mins followed by 2-NBDG addition and measured after 3 hrs by flow cytometry; format: functional, cell-based; conditions: time 195.0 min
Summary of the method: (§5)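 C2C12 cells serum-starved 24 h, then 15 min with 10 nM insulin, 20 µM compound, or both. Washed, then 3 h in starvation medium containing 40 µM 2-NBDG. Trypsinized, washed, and fluorescence measured by flow cytometry. Quadruplicate; mean fluorescence ± SD.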

C2C12 [16] = test: Insulin-mimetic activity in mouse C2C12 cells assessed as stimulation of 2-NBDG uptake at 20 uM pretreated with compound and insulin for 15 mins followed by 2-NBDG addition and measured after 3 hrs by flow cytometry; format: functional, cell-based; conditions: time 195.0 min; summary of the method: as §5
C2C12 [17] = test: Effect on total Akt protein expression in mouse C2C12 cells at 20 uM incubated for 15 mins by SDS-PAGE analysis; format: functional, cell-based; summary of the method: as §4
C2C12 [18] = test: Effect on total Akt protein expression in mouse C2C12 cells at 20 uM incubated for 15 mins in presence of insulin by SDS-PAGE analysis; format: functional, cell-based; summary of the method: as §4
[19] = target: T3, Tyrosine-protein phosphatase non-receptor type 1; test: Non-competitive inhibition of N-terminal polyHis-tagged human PTP1B1 (1 to 303 residues) expressed in Escherichia coli BL21(DE3)pLysS assessed as apparent dissociation constant for EI complex using pNPP as substrate by Lineweaver-Burk plot analysis; summary of the method: as §2
[20] = target: T3, Tyrosine-protein phosphatase non-receptor type 1; test: Non-competitive inhibition of N-terminal polyHis-tagged human PTP1B1 (1 to 303 residues) expressed in Escherichia coli BL21(DE3)pLysS assessed as apparent dissociation constant for ESI complex using pNPP as substrate by Lineweaver-Burk plot analysis; summary of the method: as §2
HLE = test: Cytotoxicity against human HLE cells assessed as reduction in cell viability at 2 uM incubated for 24 to 48 hrs by MTT assay; format: toxicity, cell-based; conditions: time 24-48 hrs
Summary of the method: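 HLE lens epithelial B3 cells in MEM with 20% FBS at 37 °C, exposed 24 and 48 h to compound in 0.05% DMSO. Then 1 h in MTT 0.5 mg/mL in phosphate buffer pH 7.4, formazan dissolved in 0.04 N HCl/isopropanol, absorbance 563 nm. Mean ± SEM of eleven independent measurements; Student's t test versus untreated cells.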

[21] = target: T1, Aldo-keto reductase family 1 member B1; test: Inhibition of AKR1B1 in human HLE cells assessed as inhibition of glucose-induced sorbitol accumulation at 2 uM incubated for 24 hrs in presence of glucose; format: cell-based
Summary of the method: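 HLE cells held 24 h in 75 mM D-glucose with or without 2 µM compound; 10 µM sorbinil as reference. Lysates from freeze/thaw and 10,000 × g spin were treated with perchloric acid and neutralized with KOH. Sorbitol assayed and expressed as nmol/mg protein (Bradford). Mean ± SEM of six measurements; one-way ANOVA with Tukey.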

O=C(O)CN1C(=O)/C(=C/c2ccc(OCCCOc3ccccc3)cc2)SC1=S
IC50 [1]: 0.22 µM | Activity [2]: 87.6%

O=C(O)CCN1C(=O)/C(=C/c2cccc(OCCCCc3ccccc3)c2)SC1=S
IC50 [1]: 2.1 µM | IC50 [3]: 3.2 µM | IC50 [4]: 25.8 µM | Ratio IC50 (Homo sapiens): 8 | inhibition [5]: Active | Activity [6]: > 90% | Ki [7]: 0.9 µM | Ki [8]: 6.6 µM | Ki [9]: 4 µM | Ki [10]: 1.1 µM | Ratio Ki [11]: 2 | Activity (C2C12 [12]): Non-Toxic | inhibition [13]: Active | inhibition [14]: Active | Activity (C2C12 [15]): Active | Activity (C2C12 [16]): Active | Activity (C2C12 [17]): inactive | Activity (C2C12 [18]): inactive

O=C(O)CN1C(=O)/C(=C/c2cccc(OCCCCc3ccccc3)c2)SC1=S
IC50 [1]: 0.06 µM | IC50 [3]: 4.3 µM | IC50 [4]: 9 µM | inhibition [5]: Active | Activity [6]: > 90% | Ki [19]: 4.6 µM | Ki [20]: 4.3 µM | Ki [9]: 0.08 µM | Ki [10]: 0.03 µM | Ratio Ki [11]: 2 | Activity (C2C12 [12]): Non-Toxic | inhibition [13]: Active | inhibition [14]: Active | Activity (C2C12 [15]): Active | Activity (C2C12 [16]): Active | Activity (C2C12 [17]): inactive | Activity (C2C12 [18]): inactive | Activity (HLE): Non-Toxic | inhibition [21]: Active
